The structures appear in SMILES notation.

The subject of one series is Leishmania donovani. Nature of the series: Antileishmanial activity against Leishmania donovani MHOM/IN/00/DEVI promastigotes measured after 72 hrs by MTT assay. Format: functional, organism-based. A digest of the protocol: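 Log-phase promastigotes were grown in Schneider's medium with 20% FCS, 2 mM L-glutamine and penicillin/streptomycin, and seeded at 10⁶ parasites/mL. Compounds in DMSO (final <0.5% v/v) were tested in duplicate for 72 h at 27 °C. MTT was added for 4 h, the reaction was stopped with 50% isopropanol/10% SDS, and A570 was read. IC50 relative to control was fitted by non-linear regression; mean of ≥3 independent experiments.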
A general note: Tetrazolium dyes change colour on reduction, which living cells bring about.

The test system of another series is Trypanosoma cruzi. As to the kind of experiment: Antitrypanosomal activity against Trypanosoma cruzi CL amastigotes overexpressing tdTomato red fluorescent protein infected in gamma-irradiated African green monkey Vero cells assessed as reduction in parasite growth measured 3 days post-infection by fluorescence assay. Particulars: light or radiation study, 72 h. Format: functional, organism-based.

Series [1] in a line: Cytotoxicity against CHO cells assessed as reduction in cell viability after 24 hrs by MTT assay. The series is classed as cell-based, Cricetulus griseus. Particulars: chinese hamster. In outline:
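Cells in complete RPMI (10% FCS, L-glutamine, penicillin/streptomycin) were allowed to adhere for 24 h at 37 °C in 5% CO₂. Compounds in DMSO (final <0.5% v/v) were then added in duplicate for 24 h. MTT (0.5 mg/mL in FCS-free medium) was applied for 2 h, formazan was dissolved in DMSO, and A570 was read with 630 nm reference. Viability is % of untreated cells; CC50 by non-linear regression; mean of three experiments.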

Series [2] is described as follows: Selectivity index, ratio of CC50 for CHO cells to IC50 for antileishmanial activity against Leishmania donovani MHOM/IN/00/DEVI promastigotes. The series is classed as toxicity. As to conditions: hamster, read-out: Ratio CC50/IC50. In outline: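 SI = CHO CC50 / promastigote IC50. Promastigotes: log-phase, Schneider's + 20% FCS, 10⁶/mL, DMSO <0.5% final, 72 h at 27 °C, MTT 4 h, A570, ≥3 experiments. CHO: complete RPMI + 10% FCS, 24 h attachment, 24 h exposure at 37 °C, MTT 0.5 mg/mL 2 h, A570/630, three experiments. Both values from non-linear regression of dose-response curves.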

Series [3] can be described thus: Selectivity index, ratio of CC50 for CHO cells to IC50 for antitrypanosomal activity against Trypanosoma cruzi CL amastigotes overexpressing tdTomato red fluorescent protein infected in gamma-irradiated African green monkey Vero cells. Format: toxicity. Particulars: Chinese hamster, read-out: Ratio CC50/IC50. A digest of the protocol:
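SI = CHO CC50 / T. cruzi IC50. CHO cells: complete RPMI + 10% FCS, 24 h attachment, then 24 h compound exposure at 37 °C, 5% CO₂, DMSO <0.5% final, in duplicate. MTT 0.5 mg/mL for 2 h, read at A570/630, three experiments. Parasites were tdTomato-labelled trypomastigotes. Both values from non-linear regression of dose-response curves.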

In general, IC50 refers to the concentration that gives 50% inhibition. The CC50 is the concentration at which the toxic effect on the cells reaches its halfway point. On to `CC1Cn2cc([N+](=O)[O-])nc2O1` (centres undefined), for which the IC50 with Leishmania donovani was 0.1 µM; in the series with Trypanosoma cruzi it was > 10 µM. The CC50 at 24 h in series [1] was > 500 µM. Also, the selectivity ratio in series [2] was > 5000.

`CC1Cn2c(nc([N+](=O)[O-])c2C#Cc2ccc(CO)cc2)O1` (centres undefined): the IC50 in the series with Leishmania donovani stood at 4.11 µM; in the series on Trypanosoma cruzi, 1.61 µM. For the same compound, the CC50 at 24 h in series [1] came to 8.77 µM. For the same compound, the selectivity ratio was 5.4 in series [3] and 2.1 in series [2].

In the case of `Cc1ccc(-c2c([N+](=O)[O-])nc3n2CC(C)O3)s1` (centres undefined), the IC50 with Leishmania donovani and in the series on Trypanosoma cruzi was > 10 µM each time. Besides, in series [1], the CC50 at 24 h is > 125 µM.

`CC1Cn2c(nc([N+](=O)[O-])c2-c2ccc(C=O)cc2)O1` (centres undefined): the IC50 with Leishmania donovani and in the series on Trypanosoma cruzi was > 10 µM in each case. For the same compound, in series [1], the cytotoxic concentration (CC50) at 24 h was found to be 255 µM.

Turning to `CC1Cn2c(nc([N+](=O)[O-])c2Br)O1` (centres undefined), the half-maximal inhibitory concentration (IC50) is 6.71 µM with Leishmania donovani and > 10 µM in the series with Trypanosoma cruzi. Moreover, in series [1], the CC50 at 24 h is 9.19 µM. Further, the selectivity ratio in series [2] worked out at 1.4.

As to `CC1Cn2c(nc([N+](=O)[O-])c2-c2ccc(Cl)cc2)O1` (centres undefined), the half-maximal inhibitory concentration (IC50) in the series with Leishmania donovani and in the series on Trypanosoma cruzi was > 10 µM in each case. Also, in series [1], the cytotoxic concentration (CC50) at 24 h is > 250 µM.

For the compound `COc1cc(-c2c([N+](=O)[O-])nc3n2CC(C)O3)cc(OC)c1OC` (centres undefined), the IC50 in the series on Leishmania donovani and in the series with Trypanosoma cruzi was > 10 µM in each case. In series [1], the CC50 at 24 h was > 125 µM.

In the case of `CC1Cn2c(nc([N+](=O)[O-])c2C#Cc2cccc(N)c2)O1` (centres undefined), the IC50 in the series with Leishmania donovani worked out at 3.49 µM; in the series on Trypanosoma cruzi, 3.63 µM. Moreover, in series [1], the CC50 at 24 h was determined as 18.1 µM. In addition, the selectivity ratio was found to be 5 in series [3] and 5.2 in series [2].

On to `CC1Cn2c(nc([N+](=O)[O-])c2C#Cc2ccccc2)O1` (centres undefined), for which the IC50 was 2.08 µM in the series with Leishmania donovani and 1.46 µM with Trypanosoma cruzi. The CC50 at 24 h in series [1] is 3.54 µM. The selectivity ratio in series [3] was determined as 2.4; in series [2], 1.7.

For `COc1cccc(C#Cc2c([N+](=O)[O-])nc3n2CC(C)O3)c1` (centres undefined), the IC50 came out at 1.58 µM in the series with Leishmania donovani and 0.92 µM with Trypanosoma cruzi. The CC50 at 24 h in series [1] turned out to be 12.9 µM. In addition, the selectivity ratio in series [3] was 14; in series [2] it was 8.1.

On to `CC1Cn2c(nc([N+](=O)[O-])c2C#Cc2ccc(C(C)(C)C)cc2)O1` (centres undefined), for which the IC50 with Leishmania donovani worked out at 0.61 µM; in the series with Trypanosoma cruzi, 2.86 µM. In series [1], the CC50 at 24 h came to 6.62 µM. The selectivity ratio in series [3] was found to be 2.3; in series [2], 10.8.

On to `Cc1ccc(C#Cc2c([N+](=O)[O-])nc3n2CC(C)O3)cc1` (centres undefined), for which the IC50 in the series with Leishmania donovani turned out to be 1.66 µM; in the series with Trypanosoma cruzi, 2.18 µM. Further, the CC50 at 24 h in series [1] came out at 5.47 µM. Further, the results for the selectivity ratio in series [3] and in series [2] were 2.5 and 3.3, respectively.

As to `CC1Cn2c(nc([N+](=O)[O-])c2-c2ccc(OC(F)(F)F)cc2)O1` (centres undefined), the IC50 in the series on Leishmania donovani and in the series on Trypanosoma cruzi was > 10 µM each time. For the same compound, the CC50 at 24 h in series [1] was > 125 µM.

Take `CC1Cn2c(nc([N+](=O)[O-])c2-c2cccc(C(F)(F)F)c2)O1` (centres undefined): the IC50 with Leishmania donovani and in the series with Trypanosoma cruzi was > 10 µM each time. Besides, the CC50 at 24 h in series [1] was > 250 µM.

Take `CC1Cn2c(nc([N+](=O)[O-])c2C#CC2CC2)O1` (centres undefined): the IC50 with Leishmania donovani worked out at 4.59 µM; in the series on Trypanosoma cruzi, 4.1 µM. Moreover, in series [1], the CC50 at 24 h worked out at 6.45 µM. For the same compound, the selectivity ratio in series [3] is 1.6; in series [2], 1.4.

As for `Cc1ccc(-c2c([N+](=O)[O-])nc3n2CC(C)O3)cc1` (centres undefined), the IC50 in the series with Leishmania donovani and with Trypanosoma cruzi was > 10 µM throughout. In series [1], the CC50 at 24 h was > 250 µM.

As for `CC1Cn2c(nc([N+](=O)[O-])c2-c2cccc(C#N)c2)O1` (centres undefined), the IC50 in the series on Leishmania donovani and in the series on Trypanosoma cruzi was > 10 µM each time. Besides, the CC50 at 24 h in series [1] was > 500 µM.

With `CC1Cn2c(nc([N+](=O)[O-])c2-c2ccc(CO)cc2)O1` (centres undefined), the IC50 with Leishmania donovani and in the series with Trypanosoma cruzi was > 10 µM in each case. For the same compound, the CC50 at 24 h in series [1] is > 500 µM.

Turning to `CC1Cn2c(nc([N+](=O)[O-])c2-c2ccccc2)O1` (centres undefined), the IC50 in the series with Leishmania donovani and with Trypanosoma cruzi was > 10 µM in each case. Also, the CC50 at 24 h in series [1] was > 500 µM.

Consider `CCCOc1ccc(-c2c([N+](=O)[O-])nc3n2CC(C)O3)cc1` (centres undefined), for which the IC50 in the series with Leishmania donovani and in the series with Trypanosoma cruzi was > 10 µM in each case. Further, the CC50 at 24 h in series [1] was > 125 µM.

As to `C[C@@H]1[C@H](O)[C@@H](C)/C=C/C=C/C=C/C=C/C=C/C=C/C=C/[C@H](O[C@@H]2O[C@H](C)[C@@H](O)[C@H](N)[C@@H]2O)C[C@@H]2O[C@](O)(C[C@@H](O)C[C@@H](O)[C@H](O)CC[C@@H](O)C[C@@H](O)CC(=O)O[C@H]1C)C[C@H](O)[C@H]2C(=O)O` [AMPHOTERICIN B], in the series on Leishmania donovani, the IC50 is 0.18 µM.

`O=C(Cn1ccnc1[N+](=O)[O-])NCc1ccccc1` [BENZNIDAZOLE]: in the series with Trypanosoma cruzi, the IC50 came to 2.31 µM.

As to `COc1cccc2c1C(=O)c1c(O)c3c(c(O)c1C2=O)C[C@@](O)(C(=O)CO)C[C@@H]3O[C@H]1C[C@H](N)[C@H](O)[C@H](C)O1` [DOXORUBICIN], the CC50 at 24 h in series [1] came out at 4.65 µM.

The values above are taken from ChEMBL document CHEMBL4680199, “Synthesis and in vitro evaluation of new 5-substituted 6-nitroimidazooxazoles as antikinetoplastid agents” (Eur J Med Chem, 2020).
